According to ChEMBL document CHEMBL1137535, “Structure-activity relationship of antileishmanials neolignan analogues” (2007):

Legend:
[1] = Toxicity against BALB/c mouse macrophages assessed as disrupted cells; format: functional, Macrophage
Leishmania amazonensis = assay: Antileishmanial activity against Leishmania amazonensis MHOM/BR/75-josefa in mouse peritoneal macrophages at 80 ug/mL after 48 hrs relative to control; format: functional
Method in brief: (§1)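 BALB/c peritoneal macrophages, 2 · 10⁵ cells per chamber in DMEM, held 2 h at 37 °C in 4% CO₂/air. They were then infected for 4 h with 8 · 10⁵ stationary-phase promastigotes in DMEM with 5% heat-inactivated FCS and antibiotics. After washing off free parasites, compound was added in quadruplicate for 48 h. Monolayers were methanol-fixed and Giemsa-stained, and amastigotes counted per 200 cells. Result is % growth inhibition versus untreated controls.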

[2] = (§2) Toxicity against BALB/c mouse macrophages assessed as cell viability; format: functional, Macrophage; set-up: concentration or dose not given beside the values
Leishmania donovani = assay: Antileishmanial activity against Leishmania donovani LD-1/MHOM/SD/00-1S in mouse peritoneal macrophages at 80 ug/mL after 48 hrs relative to control; format: functional; method in brief: as §1
Macrophage = assay: as §2; format: functional; set-up: concentration or dose not given beside the values

COc1ccc(C(=O)C(C)Sc2ccc(N)cc2)cc1OC (configuration not stated)
Activity [1]: >80%

CC(C(=O)c1ccccc1)[S+]([O-])c1ccc(Cl)cc1 (configuration not stated)
inhibition at 80 µg/mL (Leishmania amazonensis): 20.7%
Activity [2]: >80%
inhibition at 80 µg/mL (Leishmania donovani): 0%

CC(Sc1ccc(N)cc1)C(=O)c1ccccc1 (configuration not stated)
inhibition at 80 µg/mL (Leishmania amazonensis): 0%
Activity [2]: >80%
inhibition at 80 µg/mL (Leishmania donovani): 28.8%

COc1ccc(C(=O)COc2ccc(Cl)cc2)cc1OC
inhibition at 80 µg/mL (Leishmania amazonensis): 17.7%
Activity [2]: >80%
inhibition at 80 µg/mL (Leishmania donovani): 0%

COc1ccc(C(=O)C(C)S(=O)(=O)c2ccc(C)cc2)cc1OC (configuration not stated)
inhibition at 80 µg/mL (Leishmania amazonensis): 7%
Activity [2]: >80%
inhibition at 80 µg/mL (Leishmania donovani): 0%

CC(Sc1ccc(Cl)cc1)C(=O)c1ccccc1 (configuration not stated)
inhibition at 80 µg/mL (Leishmania amazonensis): 100%
Activity [2]: >80%
inhibition at 80 µg/mL (Leishmania donovani): 94.1%

COc1ccc(C(=O)C(C)Oc2c(OC)cccc2OC)cc1OC (configuration not stated)
inhibition at 80 µg/mL (Leishmania amazonensis): 37.9%
Activity [2]: >80%
inhibition at 80 µg/mL (Leishmania donovani): 49.9%

CC(C(=O)c1ccccc1)S(=O)(=O)c1ccc(Cl)cc1 (configuration not stated)
inhibition at 80 µg/mL (Leishmania amazonensis): 0%
Activity [2]: >80%
inhibition at 80 µg/mL (Leishmania donovani): 0%

COc1ccc(C(=O)C(C)Sc2ccc(Cl)cc2)cc1OC (configuration not stated)
inhibition at 80 µg/mL (Leishmania amazonensis): 63.3%
Activity [2]: >80%
inhibition at 80 µg/mL (Leishmania donovani): 22%

CC(=O)O[C@H](c1ccccc1)[C@H](C)Sc1ccc(Cl)cc1 (relative stereo)
inhibition at 80 µg/mL (Leishmania amazonensis): 0%
Activity [2]: >80%
inhibition at 80 µg/mL (Leishmania donovani): 0%

CSc1ccccc1OCC(=O)c1ccc(Cl)cc1
inhibition at 80 µg/mL (Leishmania amazonensis): 8.8%
Activity [2]: >80%
inhibition at 80 µg/mL (Leishmania donovani): 5.8%

O=C(CSc1ccc(Cl)cc1)c1ccccc1
inhibition at 80 µg/mL (Leishmania amazonensis): 38.8%
Activity [2]: >80%
inhibition at 80 µg/mL (Leishmania donovani): 37.2%

COc1ccc(C(=O)C(C)Sc2ccccc2)cc1OC (configuration not stated)
Activity [1]: >80%

COc1ccc([C@@H](O)[C@H](C)Sc2ccc(C)cc2)cc1OC (relative stereo)
inhibition at 80 µg/mL (Leishmania amazonensis): 40.6%
Activity [2]: >80%
inhibition at 80 µg/mL (Leishmania donovani): 0%

CC(Sc1ccccc1)C(=O)c1ccccc1 (configuration not stated)
inhibition at 80 µg/mL (Leishmania amazonensis): 78.1%
Activity [2]: >80%
inhibition at 80 µg/mL (Leishmania donovani): 70.2%

O=C(CSc1ccc(Cl)cc1)c1ccc(Cl)cc1
inhibition at 80 µg/mL (Leishmania amazonensis): 50.5%
Activity [2]: >80%
inhibition at 80 µg/mL (Leishmania donovani): 0%

COc1ccc(C(=O)C(C)Sc2ccc(C)cc2)cc1OC (configuration not stated)
inhibition at 80 µg/mL (Leishmania amazonensis): 100%
inhibition at 80 µg/mL (Leishmania donovani): 100%

O=C(COc1ccccc1)c1ccccc1
inhibition at 80 µg/mL (Leishmania amazonensis): 44%
Activity [2]: >80%
inhibition at 80 µg/mL (Leishmania donovani): 40%

C/C=C/c1ccc(OC(C)C(=O)c2ccc(OC)c(OC)c2)c(OC)c1 (configuration not stated)
inhibition at 80 µg/mL (Leishmania amazonensis): 34.2%
Activity [2]: >80%
inhibition at 80 µg/mL (Leishmania donovani): 50%

COc1ccc([C@@H](O)[C@H](C)Sc2ccc(Cl)cc2)cc1OC (relative stereo)
inhibition at 80 µg/mL (Leishmania amazonensis): 36.1%
Activity [2]: >80%
inhibition at 80 µg/mL (Leishmania donovani): 0%

C[C@H](Sc1ccc(Cl)cc1)[C@H](O)c1ccccc1 (relative stereo)
inhibition at 80 µg/mL (Leishmania amazonensis): 50.6%
Activity [2]: >80%
inhibition at 80 µg/mL (Leishmania donovani): 45.2%

Cc1ccc(SC(C)C(=O)c2ccccc2)cc1 (configuration not stated)
Activity [1]: >80%

MEGLUMINE ANTIMONATE
inhibition (Leishmania amazonensis): 28.2%
Activity (Macrophage): > 80%
inhibition (Leishmania donovani): 26%
